Experimental data as given in ChEMBL document CHEMBL2021903, “3-Deoxy-3,4-dehydro analogs of XM462. Preparation and activity on sphingolipid metabolism and cell fate” (Bioorg Med Chem, 2012).
The source made the active and inactive calls. No cut-off for these calls is given here.

What was measured:
[1] = target: T1, Acid ceramidase (Homo sapiens) (UniProt Q13510); experiment: Inhibition of aCDase using RBM14C16 as substrate at 16 uM after 1 hr by HPLC-FD analysis
T1 sequence (whole entry): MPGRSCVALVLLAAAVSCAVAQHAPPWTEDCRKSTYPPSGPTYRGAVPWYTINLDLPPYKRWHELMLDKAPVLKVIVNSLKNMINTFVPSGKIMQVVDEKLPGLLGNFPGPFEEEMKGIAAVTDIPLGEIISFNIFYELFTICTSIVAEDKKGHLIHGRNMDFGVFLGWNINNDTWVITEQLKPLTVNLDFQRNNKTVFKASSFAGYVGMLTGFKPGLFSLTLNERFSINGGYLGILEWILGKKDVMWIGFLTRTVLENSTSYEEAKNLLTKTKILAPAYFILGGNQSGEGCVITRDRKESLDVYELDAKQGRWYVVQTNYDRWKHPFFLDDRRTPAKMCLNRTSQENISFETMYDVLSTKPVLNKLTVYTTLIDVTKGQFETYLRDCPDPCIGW

[2] = target: T1, Acid ceramidase (Homo sapiens); experiment: Inhibition of aCDase in Moh.pAS AcCer10X cells using RBM14C16 as substrate at 16 uM after 1 hr by HPLC-FD analysis; format: cell-based
HCT-116 = experiment: Induction of apoptosis in human HCT116 cells at 30 uM after 14 hrs by Annexin V-propidium iodide staining based flow cytometry; format: functional, cell-based
How it was run: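 HCT116 (clone 40–16) in low-glucose DMEM with 10% FBS and 1% penicillin–streptomycin, seeded 2.5×10⁵ cells/mL. After 24 h, medium replaced with compound-containing medium; ethanol vehicle to controls. After incubation, cells PBS-washed, trypsinized, stained with Annexin V and propidium iodide, analysed by flow cytometry. Mean ± SD, 3 experiments in triplicate.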

inhibition [1] [%]	inhibition [2] [%]	Structure (SMILES)	Activity (HCT-116)
50	50	CCCCCCCCCCCCCCC[C@@H](O)[C@H](CO)NC(=O)C(C)(C)C	–
–	–	CCCCCCCCCCCCC/C=C/[C@@H](O)[C@H](CO)NC(=O)CCCCCCC	Active
50	50	CCCCCCCCCCCCC/C=C/[C@@H](O)[C@H](CO)NC(=O)C(C)(C)C	–
